In ChEMBL document CHEMBL3870323, “Sulfonamide chalcones: Synthesis and in vitro exploration for therapeutic potential against Brugia malayi” (Eur J Med Chem, 2016):
Activity calls are given as the source filed them. No cut-off for these calls is given here.

System: not listed separately
Test: Antifilarial activity against Brugia malayi microfilariae isolated from peritoneal cavity of infected Meriones unguiculatus assessed as loss of motility incubated for 48 hrs by microscopy
Format: functional
Settings: not given
Summary of the method: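 Jird peritoneal Mf cleaned of exudate cells by 1 h adherence at 37°C. Exposed to compound over 1–100 µM final with shaking at 37°C, 30 min, 150 rpm in 0.9% saline. Washed, plated at 100 Mf per well in RPMI, triplicate wells, then 48 h at 37°C in 5% CO2. Vehicle control 1% DMSO. Loss of motility read by microscopy; experiment repeated three times; IC50 calculated.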

Row | SMILES | IC50
1 | Cc1ccc(S(=O)(=O)Nc2ccc(C(=O)/C=C/c3ccc(C(C)C)cc3)cc2)cc1 | 20 µM
2 | O=C(/C=C/c1ccc(Br)cc1)c1ccc(NS(=O)(=O)c2ccccc2)cc1 | 70 µM
3 | O=C(/C=C/c1ccc(F)cc1)c1ccc(NS(=O)(=O)c2ccccc2)cc1 | 4.5 µM
4 | Cc1ccc(S(=O)(=O)Nc2ccc(C(=O)/C=C/c3cccc(Br)c3)cc2)cc1 | 15 µM
5 | COc1ccc(/C=C/C(=O)c2ccc(NS(C)(=O)=O)cc2)cc1 | 60 µM
6 | CS(=O)(=O)Nc1ccc(C(=O)/C=C/c2ccc([N+](=O)[O-])cc2)cc1 | 4.4 µM
7 | O=C(/C=C/c1ccc(Cl)cc1)c1ccc(NS(=O)(=O)c2ccccc2)cc1 | 17 µM
8 | Cc1ccc(S(=O)(=O)Nc2ccc(C(=O)/C=C/c3ccc(Br)cc3)cc2)cc1 | 4.6 µM
9 | Cc1ccc(S(=O)(=O)Nc2ccc(C(=O)/C=C/c3ccccc3)cc2)cc1 | 9.7 µM
10 | Cc1ccc(S(=O)(=O)Nc2ccc(C(=O)/C=C/c3ccc(O)cc3)cc2)cc1 | 82 µM
11 | CS(=O)(=O)Nc1ccc(C(=O)/C=C/c2ccccc2)cc1 | 32 µM
12 | Cc1ccc(/C=C/C(=O)c2ccc(NS(=O)(=O)c3ccc(C)cc3)cc2)cc1 | 8.2 µM

System: Brugia malayi
Test: Induction of apoptosis in Brugia malayi microfilariae isolated from peritoneal cavity of infected Meriones unguiculatus after 48 hrs by acridine orange/ethidium bromide dual staining based epifluorescence microscopy
Format: functional
Settings: not given
Summary of the method: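 Mf, control or treated for 48 h, washed and resuspended in cold PBS. Dye mix of 100 µg/mL AO and 100 µg/mL EB in PBS added. Viewed by epifluorescence microscopy with 480/30 nm excitation; green nuclei scored as live, orange/red as apoptotic or dead. Staurosporine was the positive control and untreated Mf the negative control.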

Row | SMILES | Activity
13 | Cc1ccc(S(=O)(=O)Nc2ccc(C(=O)/C=C/c3ccc(C(C)C)cc3)cc2)cc1 | Active
14 | O=C(/C=C/c1ccc(Br)cc1)c1ccc(NS(=O)(=O)c2ccccc2)cc1 | Active
15 | O=C(/C=C/c1ccc(F)cc1)c1ccc(NS(=O)(=O)c2ccccc2)cc1 | Active
16 | Cc1ccc(S(=O)(=O)Nc2ccc(C(=O)/C=C/c3cccc(Br)c3)cc2)cc1 | Active
17 | COc1ccc(/C=C/C(=O)c2ccc(NS(C)(=O)=O)cc2)cc1 | Active
18 | CS(=O)(=O)Nc1ccc(C(=O)/C=C/c2ccc([N+](=O)[O-])cc2)cc1 | Active
19 | O=C(/C=C/c1ccc([N+](=O)[O-])cc1)c1ccc(NS(=O)(=O)c2ccccc2)cc1 | Active
20 | O=C(/C=C/c1ccc(Cl)cc1)c1ccc(NS(=O)(=O)c2ccccc2)cc1 | Active
21 | Cc1ccc(S(=O)(=O)Nc2ccc(C(=O)/C=C/c3ccc(Br)cc3)cc2)cc1 | Active
22 | Cc1ccc(S(=O)(=O)Nc2ccc(C(=O)/C=C/c3ccccc3)cc2)cc1 | Active
23 | Cc1ccc(S(=O)(=O)Nc2ccc(C(=O)/C=C/c3ccc(O)cc3)cc2)cc1 | Active
24 | CS(=O)(=O)Nc1ccc(C(=O)/C=C/c2ccccc2)cc1 | Active
25 | Cc1ccc(/C=C/C(=O)c2ccc(NS(=O)(=O)c3ccc(C)cc3)cc2)cc1 | Active

System: not listed separately
Test: Antifilarial activity against Brugia malayi microfilariae isolated from peritoneal cavity of infected Meriones unguiculatus assessed as loss of motility at 500 uM incubated for 48 hrs by microscopy
Format: functional
Settings: not given
Summary of the method: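 Jird peritoneal Mf washed in RPMI 1640 with gentamycin, penicillin and streptomycin, then held 1 h at 37°C on dishes to remove exudate cells. About 300 Mf in 0.9% saline exposed to compound with shaking at 37°C, 30 min, 150 rpm. 100 Mf per well, in triplicate, then 48 h at 37°C in 5% CO2 in RPMI. Stocks were 2 mM in DMSO; vehicle control 1% DMSO. Motility scored by microscopy; mean ± SEM % loss of motility.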

Row | SMILES | Activity
26 | O=C(/C=C/c1ccc(Br)s1)c1ccc(NS(=O)(=O)c2ccccc2)cc1 | 9%
27 | O=C(/C=C/c1ccccc1Cl)c1ccc(NS(=O)(=O)c2ccccc2)cc1 | 33.3%
28 | Cc1ccc(S(=O)(=O)Nc2ccc(C(=O)/C=C/c3ccc(C(C)C)cc3)cc2)cc1 | 100%
29 | O=C(/C=C/c1ccc(Br)cc1)c1ccc(NS(=O)(=O)c2ccccc2)cc1 | 100%
30 | COc1ccc(/C=C/C(=O)c2ccc(NS(=O)(=O)c3ccccc3)cc2)cc1 | 1.81%
31 | Cc1ccc(/C=C/C(=O)c2ccc(NS(=O)(=O)c3ccccc3)cc2)cc1 | 6.34%
32 | O=C(/C=C/c1ccc(F)cc1)c1ccc(NS(=O)(=O)c2ccccc2)cc1 | 100%
33 | Cc1ccc(S(=O)(=O)Nc2ccc(C(=O)/C=C/c3cccc(Br)c3)cc2)cc1 | 100%
34 | COc1ccc(/C=C/C(=O)c2ccc(NS(C)(=O)=O)cc2)cc1 | 100%
35 | CS(=O)(=O)Nc1ccc(C(=O)/C=C/c2ccc([N+](=O)[O-])cc2)cc1 | 100%
36 | O=C(/C=C/c1ccc([N+](=O)[O-])cc1)c1ccc(NS(=O)(=O)c2ccccc2)cc1 | 100%
37 | O=C(/C=C/c1ccccc1)c1ccc(NS(=O)(=O)c2ccccc2)cc1 | 4.52%
38 | O=C(/C=C/c1ccc(O)cc1)c1ccc(NS(=O)(=O)c2ccccc2)cc1 | 5.2%
39 | O=C(/C=C/c1ccc(Cl)cc1)c1ccc(NS(=O)(=O)c2ccccc2)cc1 | 100%
40 | Cc1ccc(S(=O)(=O)Nc2ccc(C(=O)/C=C/c3ccc(-c4ccccc4)cc3)cc2)cc1 | 6.24%
41 | Cc1ccc(S(=O)(=O)Nc2ccc(C(=O)/C=C/c3ccc(Br)cc3)cc2)cc1 | 100%
42 | Cc1ccc(S(=O)(=O)Nc2ccc(C(=O)/C=C/c3ccccc3Br)cc2)cc1 | 3.04%
43 | Cc1ccc(S(=O)(=O)Nc2ccc(C(=O)/C=C/c3ccccc3)cc2)cc1 | 100%
44 | Cc1ccc(S(=O)(=O)Nc2ccc(C(=O)/C=C/c3ccc(Cl)cc3)cc2)cc1 | 1.58%
45 | O=C(/C=C/c1ccco1)c1ccc(NS(=O)(=O)c2ccccc2)cc1 | 8.11%
46 | COc1ccc(/C=C/C(=O)c2ccc(NS(=O)(=O)c3ccc(C)cc3)cc2)cc1 | 82.7%
47 | Cc1ccc(S(=O)(=O)Nc2ccc(C(=O)/C=C/c3ccccc3Cl)cc2)cc1 | 4.1%
48 | Cc1ccc(S(=O)(=O)Nc2ccc(C(=O)/C=C/c3ccc(O)cc3)cc2)cc1 | 100%
49 | CS(=O)(=O)Nc1ccc(C(=O)/C=C/c2ccccc2)cc1 | 100%
50 | O=C(/C=C/c1ccccc1Br)c1ccc(NS(=O)(=O)c2ccccc2)cc1 | 13.4%
51 | CN(C)c1ccc(/C=C/C(=O)c2ccc(NS(=O)(=O)c3ccccc3)cc2)cc1 | 3.75%
52 | Cc1ccc(/C=C/C(=O)c2ccc(NS(=O)(=O)c3ccc(C)cc3)cc2)cc1 | 100%

System: not listed separately
Test: Cytotoxicity against human PBMC after 48 hrs by trypan blue exclusion assay
Format: toxicity, cell-based
Settings: PBMC (peripheral blood mononuclear cells), read-out: LD50
Summary of the method: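 Human PBMCs came from healthy donors' venous blood by histopaque-1077 density separation. Cells were washed in RPMI 1640 with 2 mM L-glutamine and resuspended in RPMI with 10% FBS at 1x10^5 cells/ml. Trypan blue exclusion followed the procedure adapted from the microfilarial motility assay. LD50 was taken as the dose giving 50% cytotoxicity.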

Row | SMILES | CC50 at 48 h
53 | Cc1ccc(S(=O)(=O)Nc2ccc(C(=O)/C=C/c3ccc(C(C)C)cc3)cc2)cc1 | 50 µM
54 | O=C(/C=C/c1ccc(Br)cc1)c1ccc(NS(=O)(=O)c2ccccc2)cc1 | 265 µM
55 | O=C(/C=C/c1ccc(F)cc1)c1ccc(NS(=O)(=O)c2ccccc2)cc1 | 217 µM
56 | Cc1ccc(S(=O)(=O)Nc2ccc(C(=O)/C=C/c3cccc(Br)c3)cc2)cc1 | 80 µM
57 | COc1ccc(/C=C/C(=O)c2ccc(NS(C)(=O)=O)cc2)cc1 | 194 µM
58 | CS(=O)(=O)Nc1ccc(C(=O)/C=C/c2ccc([N+](=O)[O-])cc2)cc1 | 188 µM
59 | O=C(/C=C/c1ccc(Cl)cc1)c1ccc(NS(=O)(=O)c2ccccc2)cc1 | 177 µM
60 | Cc1ccc(S(=O)(=O)Nc2ccc(C(=O)/C=C/c3ccc(Br)cc3)cc2)cc1 | 220 µM
61 | Cc1ccc(S(=O)(=O)Nc2ccc(C(=O)/C=C/c3ccccc3)cc2)cc1 | 335 µM
62 | Cc1ccc(S(=O)(=O)Nc2ccc(C(=O)/C=C/c3ccc(O)cc3)cc2)cc1 | 270 µM
63 | CS(=O)(=O)Nc1ccc(C(=O)/C=C/c2ccccc2)cc1 | 134 µM
64 | Cc1ccc(/C=C/C(=O)c2ccc(NS(=O)(=O)c3ccc(C)cc3)cc2)cc1 | 140 µM
